Sampled rows, rich in hits. Any-hit rate of the full collection: about 4.8%.
HSF1 activator: increases HSF-1 driven luciferase reporter signal. activation, % at 9 µM. hit rate 1.7% among 300,000. AID 504408. NIH3T3-HGL HSF-1 luciferase reporter, MG132, 8 h; 100% = twice DMSO control signal;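 active = mean replicate activation of at least 50% with a set share of replicates each reaching 50%; inconclusive = only one of those two conditions met; inactive = mean below 50% and too few replicates reaching it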;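 also: 0% = median of the neutral control wells and 100% = twice that signal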
T cruzi inh: T. cruzi replication inhibition; T. cruzi beta-gal in NIH3T3, luminescence, 90 h; inhibition, % (concentration not given with the values); hit rate 1.4% among 300,000;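 active = mean inhibition across valid replicates above about 55%, limit read from the data; inconclusive = mean below that limit but half or more replicates reach it; inactive = mean below it, under half of replicates reach it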;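 also: signal also drops with host cell toxicity which is not excluded here; 0% = plate median of DMSO wells and 100% = zero luminescence signal; higher percent means less beta-gal luminescence so fewer parasites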
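Test system: β-gal T. cruzi (Tulahuen C4) inside NIH/3T3 cells / Quantity: 5,000 cells/well / Measured by: luminescence from GalScreen with 0.05% NP40, read after 60 min / Medium: DMEM plus 2% FBS / Measure: parasite load inhibition, % / Reagent: Tulahuen C4 trypomastigotes, 5000/well / Schedule: co-culture of at least 90 h after 3 h attachment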
697 NFkB inh: lowers PMA/ionomycin-induced NF-kB signal in 697 B cells | 697 B-cell NF-kB luciferase reporter, 16 h | inhibition, % at 4 µM | hit rate 0.33% among 330,000 | AID 435022; in the data active = inhibition above about 35%
HSF1 inhib: HSF1 inhibition | NIH3T3-HGL HSE-luciferase, MG132-induced, luminescence 8 h; active compounds read low | activity change, negative = inhibition, % at 7.5 µM (by protocol) | hit rate 0.77% among 300,000;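 active = more than half of replicate wells show activity change below -50%, luminescence cut by over half; inconclusive = some wells, but at most half, below -50%; inactive = no replicate well below -50%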;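 also: luciferase reports HSF-1 transcriptional activity via heat shock element; 0% = median of DMSO wells and -100% = zero luminescence signal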
Jurkat NFkB inh: inhibitors of the PMA/ionomycin-induced NF-kB reporter in Jurkat cells | PMA/ionomycin-induced NF-kB luciferase reporter, luminescence | inhibition, % at 4 µM | hit rate 0.53% among 330,000; in the data active = inhibition above about 50%
GPR7 antag: human neuropeptides B/W receptor 1 antagonism. inhibition, % at 4.4 µM. GPR7-expressing cells, fluorescence antagonist assay. hit rate 1.1% among 290,000. AID 1861. P48145; in the data active = inhibition above about 16%, passing the limit was not always enough;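 also: cells stimulated with the agonist NPW; 0% = agonist with vehicle and 100% = vehicle without agonist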
Target sequence (P48145 whole entry, looked up): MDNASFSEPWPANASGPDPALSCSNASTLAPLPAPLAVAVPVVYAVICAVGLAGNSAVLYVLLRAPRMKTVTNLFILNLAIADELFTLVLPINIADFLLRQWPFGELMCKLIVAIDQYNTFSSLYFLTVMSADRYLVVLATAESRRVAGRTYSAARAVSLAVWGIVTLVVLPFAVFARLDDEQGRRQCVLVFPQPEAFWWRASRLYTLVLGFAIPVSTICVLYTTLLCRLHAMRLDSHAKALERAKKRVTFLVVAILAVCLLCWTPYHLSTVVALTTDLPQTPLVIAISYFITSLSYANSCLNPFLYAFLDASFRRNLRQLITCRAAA
GPR7 antag conf: human GPR7 antagonism, confirmation assay. shares compounds with GPR7 antag. GPR7-expressing cells, calcium fluorescence antagonist mode. inhibition, % at 4.4 µM. hit rate 52% among 2,400. AID 1952; in the data active = inhibition above about 24%;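 also: stimulated with the GPR7 agonist NPW; 0% = agonist plus vehicle and 100% = vehicle alone without agonist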
MCHR1 antagonist: counter-screen for GPR7 antagonists: antagonists of human MCHR1 | shares compounds with GPR7 antag | MCHR1-expressing cells, fluorescence antagonist assay | inhibition, % at 4.4 µM | hit rate 62% among 2,400 | AID 2148; in the data active = inhibition above about 22%;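 also: 0% = vehicle with agonist and 100% = vehicle without agonist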
* marks the source's active call; other numbers are inactive results.

For O=C(Nc1ccc(-n2nncc2-c2ccco2)cc1)c1ccc(F)cc1 the results were HSF1 activator 14, T cruzi inh 2, 697 NFkB inh -5, HSF1 inhib 6, Jurkat NFkB inh -2, GPR7 antag 22*, GPR7 antag conf 40* and MCHR1 antagonist 73*.
`CCOC(=O)c1cn(CC(=O)Nc2ccc(OC)cc2OC)nn1` gave HSF1 activator 4, T cruzi inh -13, 697 NFkB inh 4, HSF1 inhib -6, Jurkat NFkB inh -3 and GPR7 antag -4.
`COCc1ccc(CN2CCC(C(=O)Nc3cccc(-c4cccc(Cl)c4)c3)CC2)o1` gave HSF1 activator -7, T cruzi inh 17, 697 NFkB inh -9, HSF1 inhib 9, Jurkat NFkB inh 1, GPR7 antag 27*, GPR7 antag conf 41* and MCHR1 antagonist 82*.
O=C(COC(=O)C1CC1)NCCc1ccccc1 was read as 697 NFkB inh -13 and Jurkat NFkB inh -6.
CC(C)N(CCCNC(=O)C1CCN(C(=O)c2cc3sccc3n2C)CC1)Cc1ccccc1 was read as HSF1 activator 17, T cruzi inh 33, 697 NFkB inh -5, HSF1 inhib -1, Jurkat NFkB inh -7 and GPR7 antag 1.
CCCCn1c(NS(=O)(=O)c2ccccc2)c(S(=O)(=O)c2ccc(C)cc2)c2nc3ccccc3nc21 was read as HSF1 activator 31, T cruzi inh 3, HSF1 inhib 0, GPR7 antag 31*, GPR7 antag conf 35* and MCHR1 antagonist 41*.
CC1c2[nH]c3ccccc3c2CCN1S(C)(=O)=O (stereo not drawn) was read as HSF1 activator 9, T cruzi inh 2, 697 NFkB inh 2, HSF1 inhib 0, Jurkat NFkB inh -9, GPR7 antag 26*, GPR7 antag conf 4 and MCHR1 antagonist 6.
Cc1cccn2c(CNC3CCCc4ccccc43)c(C(=O)N3CCCCC3)nc12 (stereo not drawn) was read as HSF1 activator 30, T cruzi inh 32, 697 NFkB inh -7, HSF1 inhib 10, Jurkat NFkB inh -3, GPR7 antag 34*, GPR7 antag conf 17 and MCHR1 antagonist 17.
C/C(CC(=O)Nc1ccc2c(c1)OCCO2)=N\NC(=O)c1ccc([N+](=O)[O-])cc1Cl was read as HSF1 activator -25, T cruzi inh 2, 697 NFkB inh -17, HSF1 inhib -14, Jurkat NFkB inh -17, GPR7 antag 34*, GPR7 antag conf -5 and MCHR1 antagonist -1.
O=C(c1ccccc1)c1cc2c(cc1[N+](=O)[O-])OCCO2 was read as HSF1 activator 14, T cruzi inh -6, 697 NFkB inh 13, HSF1 inhib -9, Jurkat NFkB inh 5 and GPR7 antag 1.
Cc1ccnc(Nc2nc(-c3ccc(Cl)cc3)cs2)c1 was read as HSF1 activator -18, T cruzi inh 23, 697 NFkB inh -144, HSF1 inhib -10, Jurkat NFkB inh -84 and GPR7 antag -12.
COCCCNCCCOc1ccc(Cl)cc1C(C)(C)C was read as HSF1 activator 6, T cruzi inh 46, 697 NFkB inh -4, HSF1 inhib 1, Jurkat NFkB inh 0, GPR7 antag 22*, GPR7 antag conf 26* and MCHR1 antagonist 33*.
For COC(=O)c1ccc(NC(=O)Nc2ccccc2C)cc1 the results were HSF1 activator 18, T cruzi inh -6, 697 NFkB inh 0, HSF1 inhib 15, Jurkat NFkB inh -28 and GPR7 antag 8.

Assay outcomes as filed in PubChem BioAssay.
